Experimental findings from ChEMBL document CHEMBL3244336, “Antitumor agents. 1. 1,4-Bis[(aminoalkyl)amino]-9,10-anthracenediones” (J Med Chem, 1979) are described below.

Where only a bound is given, the exact number is not on record here.

Data set [1] has as its system B16. The data set can be described thus: Antitumor activity against mouse B16 cells allografted in BDF1 mouse assessed as increase of median life span at 200 mg/kg, ip on day […] measured up to 80 days relative to control. The format is functional. Conditions: route intraperitoneal.
The test system of data set [2] is P388. The experiment in a line: Antitumor activity against mouse P388 cells allografted in mouse assessed as increase of median life span at 200 mg/kg, ip on day 1, 5 and 9 measured up to 60 days relative to control. Type of data set: functional. To be noted: route intraperitoneal. The gist of the method: (§1)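 BDF1 or CDF1 mice inoculated ip with ascitic P388 leukemia cells. Dosing ip on days 1, 5 and 9. Deaths recorded for 60 days; % increase in median life span over controls. "Cures" are survivors/total at 60 days.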

Data set [3] has as its system B16. The experiment in a line: Antitumor activity against mouse B16 cells allografted in BDF1 mouse assessed as increase of median life span at 100 mg/kg, ip on day 1 to 9 measured up to 80 days relative to control. Conditions: route intraperitoneal. The format is functional. The gist of the method: (§2)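 BDF1 mice implanted ip with a homogenate from 0.05 g of B16 tumor. Test agent given ip on days 1-9. Deaths recorded for 80 days. Result is % increase in median life span over untreated controls. "Cures" are survivors/total at 80 days.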

Data set [4] can be described thus: Therapeutic index, ratio of MTD for mouse P388 cells allografted ip dosed mouse to MED for mouse P388 cells allografted in ip dosed mouse administered as once each 4 days for 3 total injection. The format is organism-based. Conditions: in vivo, read-out: TI. In short, it runs like this:
(§3)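 Therapeutic index is MTD/MED for ip dosing, either single or once every 4 days ×3. MTD is the 10% lethal dose in normal mice over 21 days. MED is the dose giving a 40% life-span increase in P388-bearing mice. Both come from log dose-response regression lines.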

Data set [5] deals with B16. The experiment in a line: Antitumor activity against mouse B16 cells allografted in BDF1 mouse assessed as increase of median life span at 0.8 mg/kg, ip on day 1 to 9 measured up to 80 days relative to control. Type of data set: functional. Conditions: route intraperitoneal. The gist of the method:
as §2

Data set [6] concerns P388. The data set can be described thus: Antitumor activity against mouse P388 cells allografted in ip dosed mouse assessed as minimum effective dose administered as once each 4 days for 3 total injection. Type of data set: functional. To be noted: 96 h, read-out: MED. In short, it runs like this:
(§4)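 Drug given ip to P388 tumor-bearing mice, either once as a single dose or once each 4 days for three injections. Minimum effective dose defined as the dose giving 40% increase in life span over control, read from regression lines of log dose-response data.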

Data set [7] has as its system P388. The experiment in a line: Antitumor activity against mouse P388 cells allografted in mouse assessed as increase of median life span at 1.6 mg/kg, ip on day 1, 5 and 9 measured up to 60 days relative to control. Type of data set: functional. To be noted: route intraperitoneal. In short, it runs like this: as §1
Data set [8] deals with L5178Y. The experiment in a line: Ratio of adriamycin to compound for inhibition of RNA synthesis in mouse L5178Y cells. Type of data set: functional.
Data set [9] is described as follows: Toxicity in […] assessed as maximum tolerated dose administered as single dose. Type of data set: organism-based, P388. Conditions: mouse, in vivo, ip.
Data set [10] deals with P388. The data set can be described thus: Antitumor activity against mouse P388 cells allografted in ip dosed mouse assessed as dose providing 40% increase in life span administered as once each 4 days for 3 total injection. The format is functional. The gist of the method: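 P388 tumor-bearing mice dosed ip, either once as a single dose or once every 4 days for three injections. It was read from regression lines of log dose-response data.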

Data set [11] has as its system P388. The experiment in a line: Antitumor activity against mouse P388 cells allografted in ip dosed mouse assessed as minimum effective dose administered as single dose. Type of data set: functional. Conditions: read-out: MED. In short, it runs like this:
as §4

A short description of data set [12]: Toxicity in […] assessed as maximum tolerated dose administered as once each 4 days for 3 total injection. Conditions: mouse, in vivo, ip. Type of data set: organism-based, P388.
Data set [13] deals with L5178Y. The experiment in a line: Ratio of adriamycin to compound for inhibition of DNA synthesis in mouse L5178Y cells. Type of data set: functional.
A short description of data set [14]: Therapeutic index, ratio of MTD for mouse P388 cells allografted ip dosed mouse to MED for mouse P388 cells allografted in ip dosed mouse administered as single dose. The format is organism-based. To be noted: in vivo, read-out: TI. The gist of the method:
as §3

As to `O=C1c2c(O)ccc(O)c2C(=O)c2c(NCCN(CCO)CCO)ccc(NCCN(CCO)CCO)c21`, the ILS at 200 mg/kg turned out to be 212% in data set [1] and 306% in data set [2].
In the case of `O=C1c2c(O)ccc(O)c2C(=O)c2c(NCCNCCN3CCOCC3)ccc(NCCNCCN3CCOCC3)c21`, in [3], the increase in lifespan (ILS) at 100 mg/kg is 233%. Also, the ILS at 200 mg/kg in data set [2] worked out at 136%.
In the case of `Cl.Cl.O=C1c2c(O)ccc(O)c2C(=O)c2c(NCCNCCO)ccc(NCCNCCO)c21` [MITOXANTRONE HYDROCHLORIDE], the selectivity ratio at 96 h in data set [4] stood at 148. The ILS at 0.8 mg/kg in data set [5] was > 272%. For the same molecule, the minimal effective dose in data set [6] came out at 0.023 mg/kg; in [11], 0.15 mg/kg. Besides, the increase in lifespan (ILS) at 1.6 mg/kg in data set [7] was > 500%. Further, the Ratio in data set [8] is 7; in data set [13], 4. Also, in data set [9], the MTD stood at 4.2 mg/kg. Further, the Activity in data set [10] worked out at 300 mg/kg. For the same molecule, in [12], the MTD at 96 h amounted to 3.4 mg/kg. Also, the selectivity ratio in data set [14] worked out at 28.

Usually ILS stands for the gain in survival time of treated over control animals, in per cent. What is called MTD is the largest dose that counted as tolerated.
